Measurements taken from the RNAGym collection of RNA variant scans (doi:10.1002/anie.201605470).

B1: Osa-1-4 twister ribozyme (parent)
chain: CCGCCUAACACUGCCAAUGCCGGUCCCAAGCCCGGAUAAAAGUGGAGGGGGCGG

Variants of: B1
Experiment: self-cleavage, relative activity (ratio to wild type); higher = more cleavage; co-transcriptional
Method in brief: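 The 48 positions downstream of the cleavage site in a 54-nucleotide Oryza sativa twister ribozyme template were synthesised at 97 % wild-type base and 1 % of each other base. The template was transcribed in vitro at 37 °C for 2 h, with self-cleavage allowed during transcription. Reads with or without upstream sequence after deep sequencing marked cleavage status, and relative activity is fraction cleaved normalised to wild type.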

Row | Variant | self-cleavage
1 | A41G G23U | 0.06
2 | A41G G23A | 0.12
3 | A41G G23C | 0.07
4 | A41G A8G | 0.19
5 | A41G A8C | 0.09
6 | A41G A8U | 0.1
7 | A41U C33U | 0.81
8 | A41U C33G | 0.1
9 | A41U C33A | 0.14
10 | A41C G19C | 0.14
11 | A41C G19U | 0.15
12 | A41C G19A | 0.74
13 | A41C A8U | 0.16
14 | A41C A8G | 0.24
15 | A41C A8C | 0.09
16 | A41U C15A | 0.26
17 | A41U C15U | 0.56
18 | A41U C15G | 0.64
19 | A41C G47C | 0.09
20 | A41C G47U | 0.2
21 | A41C G47A | 0.17
22 | A41G G44C | 0.39
23 | A41G G44U | 0.31
24 | A41G G44A | 0.14

Row | Variant | self-cleavage
25 | A41C C11A | 0.71
26 | A41C C11U | 0.81
27 | A41C C11G | 0.24
28 | A41G U18G | 0.83
29 | A41G U18C | 0.74
30 | A41G U18A | 0.77
31 | A41U G50A | 0.6
32 | A41U G50C | 0.99
33 | A41G C33A | 0.07
34 | A41G C33U | 0.12
35 | A41G C33G | 0.1
36 | A41G G30U | 0.05
37 | A41G G30A | 0.05
38 | A41G G30C | 0.05
39 | A41U G49U | 0.13
40 | A41U G49C | 0.07
41 | A41U G49A | 0.14
42 | A41U C20G | 0.19
43 | A41U C20U | 0.95
44 | A41U C20A | 0.85
45 | A41U C31A | 0.04
46 | A41U C31U | 0.94
47 | A41U C31G | 0.13
48 | A41U | 1.02

Row | Variant | self-cleavage
49 | A41C | 0.99
50 | A41G | 0.84
51 | A41U C52G | 1.05
52 | A41U C52U | 1.04
53 | A41U C52A | 1.02
54 | A40U U18C | 0.71
55 | A40U U18G | 0.64
56 | A40U U18A | 0.77
57 | A41C C32G | 0.11
58 | A41C C32U | 0.09
59 | A41C C32A | 0.08
60 | A40U U12C | 0.19
61 | A40U U12G | 0.36
62 | A41G A7C | 0.05
63 | A41G A7U | 0.08
64 | A41G A7G | 0.14
65 | A41G G54C | 0.8
66 | A41G G54A | 0.81
67 | A41G G54U | 0.82
68 | A41G C11A | 0.12
69 | A41G C11G | 0.18
70 | A41G C11U | 0.34
71 | A41U G19U | 0.35
72 | A41U G19C | 0.24

Row | Variant | self-cleavage
73 | A41U G19A | 0.94
74 | A41C G44A | 0.81
75 | A41C G44U | 0.9
76 | A41C G44C | 0.97
77 | A41G G22C | 0.05
78 | A41G G22U | 0.27
79 | A41G G22A | 0.48
80 | A41G A46U | 0.08
81 | A41G A46G | 0.07
82 | A41G A46C | 0.06
83 | A41C G49C | 0.08
84 | A41C G49U | 0.12
85 | A41C G49A | 0.11
86 | A41C C9A | 0.39
87 | A41C C9G | 0.41
88 | A41C C9U | 0.79
89 | A41G C21U | 0.75
90 | A41G C21A | 0.22
91 | A41G C21G | 0.13
92 | A41C G54A | 0.92
93 | A41C G54C | 0.85
94 | A41C G54U | 0.89
95 | A41G C20A | 0.85
96 | A41G C20G | 0.12

Row | Variant | self-cleavage
97 | A41G C20U | 0.85
98 | A41G C27A | 0.09
99 | A41G C27U | 0.09
100 | A41G C27G | 0.04
101 | A41U A46G | 0.07
102 | A41U A46U | 0.09
103 | A41U A46C | 0.06
104 | A41G C32A | 0.06
105 | A41G C32U | 0.08
106 | A41G C32G | 0.13
107 | A41U G23A | 0.62
108 | A41U G23U | 0.09
109 | A41U G23C | 0.08
110 | A41U C14G | 0.3
111 | A41U C14U | 0.7
112 | A41U C14A | 0.13
113 | A41C A46G | 0.06
114 | A41C A46U | 0.08
115 | A41C A46C | 0.05
116 | A41G G13A | 0.06
117 | A41G G13C | 0.03
118 | A41G G13U | 0.04
119 | A41C G13U | 0.04
120 | A41C G13C | 0.02

Row | Variant | self-cleavage
121 | A41C G13A | 0.08
122 | A41G G47C | 0.07
123 | A41G G47A | 0.1
124 | A41G G47U | 0.08
125 | A40U U37C | 0.77
126 | A40U U37G | 0.94
127 | A40U U37A | 0.87
128 | A41G C26A | 0.05
129 | A41G C26U | 0.17
130 | A41G C26G | 0.09
131 | A41C G35A | 0.81
132 | A41C G35U | 0.76
133 | A41C G35C | 0.63
134 | A41U C25U | 0.91
135 | A41U C25A | 0.1
136 | A41U C25G | 0.11
137 | A41G G53A | 0.61
138 | A41G G53U | 0.25
139 | A41G G53C | 0.08
140 | A41C G23C | 0.06
141 | A41C G23A | 0.29
142 | A41C G23U | 0.06
143 | A41U C11G | 0.45
144 | A41U C11A | 0.79

Row | Variant | self-cleavage
145 | A41U C11U | 0.9
146 | A41U C21U | 1
147 | A41U C21G | 0.1
148 | A41U C21A | 0.87
149 | A41G G35U | 0.51
150 | A41G G35A | 0.57
151 | A41G G35C | 0.15
152 | A41U G48U | 0.07
153 | A41U G48C | 0.1
154 | A41U G48A | 0.09
155 | A41G U43C | 0.13
156 | A41G U43A | 0.21
157 | A41G U43G | 0.16
158 | A41C A7C | 0.05
159 | A41C A7G | 0.18
160 | A41C A7U | 0.09
161 | A41C G48A | 0.08
162 | A41C G48C | 0.1
163 | A41C G48U | 0.07
164 | A41C G42C | 0.12
165 | A41C G42A | 0.19
166 | A41C G42U | 0.11
167 | A41C G34C | 0.32
